# Bioassay records: PubChem BioAssay, several laboratories
# This is a sample that favours compounds with a hit; in the whole collection about 1.8% have one here.
# Apaf1 inhib – blocks human Apaf-1 apoptosome activity; O14727; reconstituted apoptosome caspase-3 activity, DEVD-Rh110 fluorescence; inhibition, % at 20 µM; actives 0.71% (n = 330,000); active means inhibition of at least 40% at 20 µM
#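 Medium: Hepes buffer, pH 7.5 / System: biochemical Apaf-1 apoptosome reconstitution / Measured by: Rh110 fluorescence, excitation 480 nm, emission 540 nm / Times: compound with Apaf-1, dATP, procaspase-3 30 min, then 50 min reaction, room temperature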
# procasp3 activ – procaspase-3 (human) activation; P42574; recombinant procaspase-3 D3A, Ac-DEVD-pNA absorbance 405 nm; activation, % at 8.5 µM; actives 0.11% (n = 330,000);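 active means activation above the mean of all tested compounds plus 3 SD, cut at about 21% in these data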
#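 material = Procaspase-3 D3A mutant | probe or stimulus = Ac-DEVD-pNA | compound = single dose, 8.5 µM nominal compound, 0.8% DMSO | timing = 1 h preincubation, 2 h reaction | measured by = 405 nm absorbance of p-nitroaniline, reads at 0 and 120 min | benchmarks = DMSO-only low control, 5 µM PC-3 D3A high control | repeats = singlicate, each compound tested once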
# GSTO1 inh – GSTO1 inhibition, counter-screen for RBBP9 inhibitors; actives 1.1% (n = 300,000); inhibition, % at 5.96 µM; P78417; recombinant GSTO1, activity-based probe fluorescence polarization;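 active means inhibition above the campaign mean inhibition plus 3 SD, cut at about 35% in these data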
# ZTA counter – blocks Epstein-Barr virus ZTA, an EBNA-1 counter-screen; inhibition, % at 11 µM; actives 0.15% (n = 320,000); P03206; ZTA-DNA binding, fluorescence polarization; in the data active means inhibition above about 33%
# EBNA-1 inhibitor – blocks EBNA-1 binding to DNA | EBNA-1 DNA binding, fluorescence polarization | inhibition, % at 14.8 µM | actives 0.34% (n = 300,000); in the data active means inhibition above about 28%
# proCasp7 act – counter-screen for procaspase-3 activators: activators of human procaspase-7 | recombinant procaspase-7, Ac-DEVD-pNA absorbance 405 nm; D23A/D198A/D206A triple mutant, cannot self-cleave; scale: DMSO 0, 5 µM enzyme 100 | activation, % at 8.5 µM | actives 0.093% (n = 330,000);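 active means percent activation above the screen-wide mean plus 3 SD, cut at about 25% in these data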
#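 Test system: Procaspase-7 triple mutant (PC-7 D3A). Also added: Ac-DEVD-pNA substrate, 400 µM as added. Schedule: 1 h enzyme–compound preincubation and 2 h substrate reaction, both 25 °C. Signal: p-Nitroaniline absorbance at 405 nm, read at 0 and 120 min. Control set: low DMSO alone, high DMSO plus 5 µM PC-7.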
# Apaf-1 inh conf – confirmation of Apaf-1 inhibitors. shares compounds with Apaf1 inhib. reconstituted apoptosome, caspase-3 DEVD-Rh110 fluorescence. inhibition, % at 20 µM. actives 25% (n = 1,800). AID 504614;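 active means mean inhibition of at least 40% at 20 µM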
# Rh110 interf inh – interferes with Rh110 fluorescence, flagging false Apaf-1 inhibitors; shares compounds with Apaf1 inhib; Rh110 fluorescence interference, quenched caspase reaction; activation (fluorescence interference), % at 20 µM; 1,800 tested, under 10 active;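 active means signal rise of 40% or more at 20 µM, treated as a fluorescence artifact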
# Fluor interf inh – Apaf-1 inhibitor counter-screen fluorescence artifact; shares compounds with Apaf1 inhib; fluorescence interference counterscreen, Apaf-1 assay format; IC50, µM; 460 tested, under 10 active; call rule not given here
# Hits are given with their value; 0 = inactive; - = no result shown.
SMILES,Apaf1 inhib,procasp3 activ,GSTO1 inh,ZTA counter,EBNA-1 inhibitor,proCasp7 act,Apaf-1 inh conf,Rh110 interf inh,others
O=C(Cc1ccccc1)NCCc1cnc[nH]1,0,0,0,0,0,0,-,-,
Cc1ccc(Cl)cc1NC(=O)c1cc(NC(=O)C2CCCCC2C(=O)O)ccc1N1CCOCC1 (configuration not stated),0,0,0,0,0,0,-,-,
NC(Cc1c[nH]c2ccccc12)C(=O)NCc1ccco1 (configuration not stated),0,0,0,0,0,0,-,-,
Cc1nnc(N/N=C/c2ccccc2F)n1N,0,0,0,0,0,0,-,-,
O=C1CCC([N+](=O)[O-])C(c2ccccc2F)N1 (configuration not stated),0,0,0,0,0,0,-,-,
C/C(=C\C(=S)Nc1ccccc1)Nc1ccc2ccccc2c1,41.2,0,0,0,0,0,0,0,
O=C(NCc1ccco1)Nc1ccc2nsnc2c1,59,0,0,0,0,0,0,0,
CC(C)(C)c1ccc(C(=O)CCC(=O)OCC(=O)NCCc2ccc(S(N)(=O)=O)cc2)cc1,0,0,-,0,-,0,-,-,
CCNc1c(NC(=O)c2ccc3c(c2)OCO3)c(=O)oc2ccccc12,0,0,0,0,0,0,-,-,
COCc1ccc(CN2CCC(C(=O)Nc3cccc(-c4cscn4)c3)CC2)o1,0,0,0,0,0,0,-,-,
Cc1cc(C(=O)N/N=C2\CC(=O)c3ccccc32)c(C)n1-c1ccc(F)cc1,69,0,55,0,0,0,0,0,
CN1CCN(c2ccc(NC(=O)c3ccc(-c4ccc(Cl)cc4)o3)cc2)CC1,65,0,0,0,0,0,0,0,
Cc1cc(C)nc(SCC(=O)NNS(=O)(=O)c2ccc(C#N)cc2)n1,0,-,-,-,-,-,-,-,
Cc1cc(C(=O)COc2cccc3cccnc23)c(C)n1C,53.4,0,0,0,0,0,0,0,
C#CCOCCOCCOCCNc1nc(N2CCN(C(=O)[C@H](CCCCN)n3cc([C@@H](N)C(C)CC)nn3)CC2)nc(N2CCN(C(=O)[C@H](Cc3cc4ccccc4[nH]3)n3cc([C@@H](N)C(C)CC)nn3)CC2)n1 (some centres not stated),53.3,0,-,-,-,0,0,0,
CCOC(=O)C1=C(C)OC2(O)c3ccccc3C(=O)C12O (configuration not stated),88.5,0,73.6,0,0,0,98.0,0,Fluor interf inh=0
CN(C)CCCNC(=O)C[C@H]1C[C@H](C(=O)N2CCCCC2)[C@@]2(C)c3[nH]c4cc(CCC(=O)N(C)C)ccc4c3CCN2C1=O,0,0,-,-,-,0,-,-,
NC(=O)c1cc([N+](=O)[O-])ccc1NCc1ccc(N)cc1,0,0,0,0,0,0,-,-,
CC(C)c1c(C(=O)N/N=C/c2ccccc2OCc2c(F)cccc2Cl)nnn1-c1nonc1N,0,0,0,0,0,0,-,-,
COc1nc(N)c(S(=O)(=O)c2ccc(C)cc2)cc1C#N,0,0,0,0,0,0,-,-,
O=C(CCC(=O)N(CC(=O)NC1CCCCC1)Cc1ccccc1)Nc1nccs1,0,0,0,0,0,0,-,-,
Cn1nccc1C(=O)N/N=C/c1c(O)ccc2ccccc12,0,0,0,0,0,0,-,-,
COc1cccc(CNCCO)c1OCc1ccc(Cl)cc1,0,0,0,0,0,0,-,-,
COC(=O)C1=C(C)N(Cc2ccccc2)C(=NCCc2c[nH]c3ccccc23)N[C@H]1c1ccccc1,69,0,-,-,-,0,0,0,
CC[C@H](C)Cc1cn([C@@H](CCCCN)C(=O)NCCCCCCCCCCC(=O)N2CCNCC2)nn1,45.6,0,0,0,0,0,0,0,
SMILES,Apaf1 inhib,procasp3 activ,GSTO1 inh,ZTA counter,EBNA-1 inhibitor,proCasp7 act,Apaf-1 inh conf,Rh110 interf inh,others
C#CCOCCOCCOCCNc1nc(N2CCN(C(=O)C([C@@H](C)O)n3cc([C@@H](N)CCCCN)nn3)CC2)nc(N2CCN(C(=O)[C@H](CCCN=C(N)N)n3cc(C(N)[C@@H](C)CC)nn3)CC2)n1 (some centres not stated),46.2,0,-,-,-,0,0,0,
Cc1ccc(S(=O)(=O)N(C)C)cc1NC(=O)c1ccccc1SCC(=O)N1CCCC1,41.5,0,-,0,-,0,0,0,
CC(OC(=O)/C(C#N)=C/c1ccc(N(C)C)cc1)C(=O)N(C)Cc1ccccc1 (configuration not stated),0,0,0,0,0,0,-,-,
C/C(=C\C(=S)Nc1ccccc1)Nc1cccc2ccccc12,96.6,0,0,0,0,0,0,0,
C[C@@H]1CN([C@H](C)CO)C(=O)Cc2cc(NS(=O)(=O)c3ccc(Cl)cc3)ccc2O[C@H]1CN(C)Cc1ccc(C(F)(F)F)cc1,41,0,-,-,-,0,0,0,
O=C(Nc1ccc2nc(-c3ccco3)c(-c3ccco3)nc2c1)NC1CC1,47,-,-,-,-,-,0,0,
O=C(Nc1ccccc1[N+](=O)[O-])c1cccc(N2C(=O)CCC2=O)c1,0,0,0,0,0,0,-,-,
CC(C)(C)OC(=O)C[C@H]1C/C=C\C[C@H](CC(=O)N[C@H](CO)Cc2ccccc2)C(=O)N2CCC[C@H]2COC1=O,0,0,-,-,-,0,-,-,
Cc1ccc(-c2nn3c(C)nnc3c3ccccc23)cc1S(=O)(=O)NC(C)c1ccccc1 (configuration not stated),56.6,0,0,0,0,0,61.5,0,Fluor interf inh=0
COc1ccc(-n2nc3cc(C)c(N)c(Br)c3n2)cc1,0,0,0,0,0,0,-,-,
COc1ccc(NS(=O)(=O)c2ccc3c(c2)NC(=O)CO3)c(OC)c1,0,0,0,0,0,0,-,-,
Cc1ccc(-c2nn3c(C)nnc3c3ccccc23)cc1S(=O)(=O)NCc1ccco1,43.5,0,0,0,0,0,61.2,0,Fluor interf inh=0
CC[C@H](C)Cc1cn([C@@H](CCCN=C(NC(=O)OC(C)(C)C)NC(=O)OC(C)(C)C)C(=O)NCCCCCCCCCCC(=O)N2CCN(C(=O)OC(C)(C)C)CC2)nn1,57.3,0,0,0,0,0,0,0,
CCN(CC)CCn1c(SCC(=O)Nc2ccc3c(c2)CCC3)nc2ccccc2c1=O,51,0,-,0,-,0,0,0,
Cc1noc(C)c1COc1ccccc1C(=O)N1CCN(c2cccc(Cl)c2)CC1,51.8,0,-,0,-,0,0,0,
NC1=NC[C@H](Cc2ccc(O)cc2)N1CCC12CC3CC(CC(C3)C1)C2,49,0,0,0,0,0,0,0,
CN(Cc1ccccc1)c1oc(-c2ccco2)nc1C#N,40.9,0,0,0,0,0,0,0,
CCN(CC(=O)Nc1ccc2c(c1)OCCO2)CC(=O)Nc1ccc(C)c(S(=O)(=O)N(C)C)c1,0,0,-,-,-,0,-,-,
